Assay results taken from ChEMBL document CHEMBL5346889, “Discovery of 4-oxo-N-phenyl-1,4-dihydroquinoline-3-carboxamide derivatives as novel anti-inflammatory agents for the treatment of acute lung injury and sepsis” (Eur J Med Chem, 2023).
Active and inactive are the calls of the source. The calls are words filed in the database; no cut-off is given here.

How the values were obtained:
[1] = AUC (0 to t) in rat at 10 mg/kg, po; assay type: ADME, organism-based; design: dose 10 mg/kg, route po; settings: in vivo
Method in brief: (§1)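 Rats dosed intravenously at 1 mg/kg or orally at 10 mg/kg; plasma pharmacokinetic parameters AUC(0-t), Tmax, T1/2, Cmax and oral bioavailability F derived from the two routes.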

THP-1 = experiment: Antiinflammatory activity in LPS-induced human THP-1 cells assessed as inhibition of LPS-induced IL-1 beta transcription preincubated for 0.5 hrs followed by LPS stimulation for 6 hrs by RT-qPCR method; assay type: functional, cell-based; settings: dose 5-10 µM, time 6.5 hrs
Method in brief: (§2)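 J774A.1 or THP-1 cells pretreated 0.5 h at 10 or 5 μM, then LPS 0.5 μg/mL for 6 h. TRIzol RNA; IL-6, TNF-α and IL-1β transcripts by RT-qPCR, normalized to β-actin and control; 3 independent experiments, mean ± SEM.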

Mus musculus [2] = experiment: Protection against LPS-induced C57/BL6 mouse acute lung injury model assessed as reduction in number of neutrophils in BALF at 20 mg/kg via oral gavage preincubated for 30 mins followed by LPS stimulation for 6 hrs; assay type: functional, organism-based; settings: time 6.5 hrs
Method in brief: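 Mice dosed 20 mg/kg by gavage (dexamethasone 20 mg/kg comparator), intratracheal LPS 5 mg/kg 30 min later, killed at 6 h. Right upper lobe fixed in paraformaldehyde, H&E; lung wet/dry ratio; BALF protein, total cells and neutrophils counted; n = 5 mice per group, mean ± SEM.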

LX-2 = experiment: Antiinflammatory activity in LPS-induced human LX2 cells assessed as inhibition of LPS-induced IL-6 release preincubated for 30 mins followed by LPS stimulation for 24 hrs by ELISA method; assay type: functional, cell-based
Method in brief: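 THP-1 or LX-2 cells in DMEM with 10% FBS, 37 °C, 5% CO2. Pretreated 30 min at 10, 5, 2.5 or 1.25 μM, then LPS 0.5 μg/mL for 24 h. IL-6 and TNF-α in medium measured by ELISA, normalized to lysate total protein; mean ± SEM of 3 independent experiments.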

Mus musculus [3] = experiment: Antiinflammatory activity in LPS-induced C57/BL6 mouse acute lung injury model assessed as decrease in IL-6 level in serum at 20 mg/kg via oral gavage preincubated for 30 mins followed by LPS stimulation for 6 hrs by ELISA; settings: time 6.5 hrs
J774.A1 = experiment: Antiinflammatory activity in LPS-induced mouse J774.A1 cells assessed as inhibition of LPS-induced IL-1 beta transcription preincubated for 0.5 hrs followed by LPS stimulation for 6 hrs by RT-qPCR method; assay type: functional, cell-based; settings: dose 5-10 µM, time 6.5 hrs; method in brief: as §2
[4] = Tmax in rat at 10 mg/kg, po; assay type: ADME, organism-based; settings: in vivo; method in brief: as §1
[5] = AUC (0 to t) in rat at 1 mg/kg, iv; assay type: ADME, organism-based; design: dose 1 mg/kg, route iv; settings: in vivo; method in brief: as §1

AUC(0-t) [1]: 22900 ng·h/mL
IC50 (LX-2): 2620 nM
Tmax [4]: 5 h
AUC(0-t) [5]: 6320 ng·h/mL
SMILES: COc1cc2nccc(Oc3ccc(NC(=O)c4cn(-c5ccccc5)c5ccccc5c4=O)cc3)c2cc1OC
inhibition (THP-1): Dose-Dependent Effect
Activity (Mus musculus [2]): Active
Activity (Mus musculus [3]): Active
inhibition (J774.A1): Dose-Dependent Effect
